The source of these data is ChEMBL document CHEMBL4368870, “Design, synthesis and biological evaluation of novel 2-phenyl pyrimidine derivatives as potent Bruton's tyrosine kinase (BTK) inhibitors” (Medchemcomm, 2019).

Each structure is given as a SMILES string. The source made the active and inactive calls. The rule behind the calls is not given here. Some results are limits rather than exact numbers.

Assay [1] has as its system Ramos. The assay can be described thus: Cell cycle arrest in human Ramos cells assessed as accumulation of cells at G2/M phase at 5 uM after 48 hrs by propidium iodide staining-based flow cytometric analysis (reference value: 4.26%). Type of assay: functional. The gist of the method: (§1)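 Ramos cells incubated 48 h with 5 μM test agent, DMSO as blank control; DNA content by flow cytometry gives the share of cells in each cell-cycle phase.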

Assay [2] deals with Ramos. Kind of assay: Antiproliferative activity against human Ramos cells after 48 hrs by MTT assay. The class given is functional, cell-based. The gist of the method: (§2)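 Cell proliferation read by MTT in three […] (HL60, Raji, Ramos), all said to over-express BTK. IC50 values were determined for each line.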
Assay [3] relates to Ramos. Kind of assay: Induction of apoptosis in human Ramos cells assessed as late apoptotic cells at 5 uM after 48 hrs by propidium iodide staining-based flow cytometric analysis (reference value: 0.98%). The class given is functional.
In assay [4] the test system is Raji. Kind of assay: Antiproliferative activity against human Raji cells at 5 uM by MTT assay. Type of assay: functional, cell-based. As to conditions: TDE = time-dependent effect. The gist of the method: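 Raji cells, proliferation by MTT; viability followed over treatment time at 5 μM.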
For assay [5], the system named is Ramos. Kind of assay: Cell cycle arrest in human Ramos cells assessed as accumulation of cells at S phase at 5 uM after 48 hrs by propidium iodide staining-based flow cytometric analysis (reference value: 71.08%). Type of assay: functional. The essentials: as §1
The test system of assay [6] is Ramos. The assay can be described thus: Induction of apoptosis in human Ramos cells assessed as viable cells at 5 uM after 48 hrs by propidium iodide staining-based flow cytometric analysis (reference value: 96.83%). As to conditions: read-out: Activity. The class given is functional.
Assay [7] concerns Ramos. Kind of assay: Induction of apoptosis in human Ramos cells assessed as necrotic cells at 5 uM after 48 hrs by propidium iodide staining-based flow cytometric analysis (reference value: 1.11%). The class given is functional.
Assay [8] concerns Raji. Kind of assay: Antiproliferative activity against human Raji cells after 48 hrs by MTT assay. The class given is functional, cell-based. The gist of the method: as §2
In the next assay the test system is HL-60. The assay can be described thus: Antiproliferative activity against human HL60 cells after 48 hrs by MTT assay. The class given is functional, cell-based. As to conditions: HL-60, 48 h. The gist of the method:
as §2

Assay [9] deals with Raji. The assay can be described thus: Antiproliferative activity against human Raji cells at 40 uM after 72 hrs by MTT assay relative to control. Type of assay: functional. The essentials: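 Raji cells were exposed to the compound over a range of concentrations and treatment times, with the MTT-based viability read-out taken up to 72 h. The 40 μM, 72 h point is expressed as viability relative to control.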

Assay [10] concerns the target Tyrosine-protein kinase BTK (Homo sapiens) (UniProt Q06187). Kind of assay: Inhibition of BTK phosphorylation at Tyr223 residue in human Ramos cells at 100 to 9000 nM after 24 hrs by Western blot analysis. Type of assay: cell-based.
The test system of assay [11] is Ramos. Kind of assay: Induction of apoptosis in human Ramos cells assessed as early apoptotic cells at 5 uM after 48 hrs by propidium iodide staining-based flow cytometric analysis (reference value: 1.08%). The class given is functional.
For assay [12], the system named is Ramos. The assay can be described thus: Cell cycle arrest in human Ramos cells assessed as accumulation of cells at G0/G1 phase at 5 uM after 48 hrs by propidium iodide staining-based flow cytometric analysis (reference value: 24.65%). Type of assay: functional. The gist of the method: as §1
Assay [13] has as its target Tyrosine-protein kinase BTK (Homo sapiens) (UniProt Q06187). Kind of assay: Inhibition of BTK in human Ramos cells assessed as reduction in PLCgamma-2 phosphorylation at Try1217 residue at 100 to 9000 nM after 24 hrs by Western blot analysis. The class given is cell-based.
The subject of assay [14] is Ramos. Kind of assay: Cell cycle arrest in human Ramos cells assessed as apoptotic cells at 5 uM after 48 hrs by propidium iodide staining-based flow cytometric analysis (reference value: 5.03%). The class given is functional.

Sequence of Tyrosine-protein kinase BTK (Homo sapiens) (Q06187 whole entry): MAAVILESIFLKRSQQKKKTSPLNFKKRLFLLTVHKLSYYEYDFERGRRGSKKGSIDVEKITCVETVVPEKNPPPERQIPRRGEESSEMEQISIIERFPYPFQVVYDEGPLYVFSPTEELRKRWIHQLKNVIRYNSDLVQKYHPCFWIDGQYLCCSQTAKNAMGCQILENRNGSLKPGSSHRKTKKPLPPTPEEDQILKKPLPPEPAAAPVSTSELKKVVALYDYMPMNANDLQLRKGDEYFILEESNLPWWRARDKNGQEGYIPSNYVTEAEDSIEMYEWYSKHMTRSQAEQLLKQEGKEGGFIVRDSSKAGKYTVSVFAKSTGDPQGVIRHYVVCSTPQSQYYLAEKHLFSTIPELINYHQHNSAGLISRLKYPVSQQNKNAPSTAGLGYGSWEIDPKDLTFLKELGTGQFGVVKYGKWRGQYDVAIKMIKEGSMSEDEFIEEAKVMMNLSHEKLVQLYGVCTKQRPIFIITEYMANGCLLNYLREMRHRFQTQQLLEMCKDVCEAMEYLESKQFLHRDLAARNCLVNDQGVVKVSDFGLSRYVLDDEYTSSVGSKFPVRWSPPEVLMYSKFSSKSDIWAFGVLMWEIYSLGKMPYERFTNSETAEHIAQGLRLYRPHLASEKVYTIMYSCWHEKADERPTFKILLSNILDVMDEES

As for `C=CC(=O)Nc1ccc(-c2nc(Cl)cc(Nc3ccc(C(=O)Nc4cccc(C)c4)cc3)n2)cc1`, the Activity was 4.21% in the assay on Ramos [1]; 12.7% in the assay with Ramos [3]; “Tde” in the assay with Raji [4]; 59.51% with Ramos [5]; 0.23% with Ramos [7]; 90% with Raji [9]. In addition, the results for the Activity with Ramos [11], with Ramos [12] and in the assay on Ramos [14] were 25.8%, 36.27% and 13.91%, respectively. In addition, the IC50 in the assay with Ramos [2] was 5.39 µM; with Raji [8], 6.98 µM; in the assay on HL-60, 3.66 µM. Besides, in the assay on Ramos [6], the viability at 5 µM was found to be 61.3%. For the same molecule, the inhibition entry in assay [10] and in assay [13] was “Active” throughout.
In the case of `C=CC(=O)Nc1ccc(-c2nc(Cl)cc(Nc3ccc(C(=O)N4CCCC4)cc3)n2)cc1`, the IC50 was determined as 10.4 µM in the assay with Ramos [2], 19.2 µM in the assay with Raji [8] and 15.8 µM in the assay on HL-60.
Taken in the same sequence, the figures for `C=CC(=O)Nc1ccc(-c2nc(Cl)cc(Nc3ccc(C(=O)Nc4cc(C(F)(F)F)cc(C(F)(F)F)c4)cc3)n2)cc1` were 6.18 µM, 9.36 µM and 4.79 µM.
As to `C=CC(=O)Nc1ccc(-c2nc(Cl)cc(Nc3ccc(C(=O)Nc4cc(C)ccc4C)cc3)n2)cc1`, the results for the IC50 with Ramos [2], in the assay with Raji [8] and with HL-60 were 16.8 µM, 20.9 µM and 14.9 µM, respectively.
On the same counts, the results for `C=CC(=O)Nc1ccc(-c2nc(Cl)cc(Nc3ccc(C(=O)N4CCOCC4)cc3)n2)cc1` are 7.24 µM, 14.7 µM and 5.94 µM.
On to `C=CC(=O)Nc1ccc(-c2nc(Cl)cc(Nc3ccc(C(=O)N(C)C)cc3)n2)cc1`, for which the IC50 in the assay with Ramos [2] is more than 50 µM; in the assay on Raji [8], 42.9 µM; in the assay on HL-60 it was more than 50 µM.
As to `C=CC(=O)Nc1ccc(-c2nc(Cl)cc(Nc3ccc(C(=O)N(CC)CC)cc3)n2)cc1`, the IC50 was 11.2 µM in the assay on Ramos [2], 12.5 µM in the assay with Raji [8] and 9.34 µM in the assay on HL-60.
For `C=CC(=O)N1CCC[C@@H](n2nc(-c3ccc(Oc4ccccc4)cc3)c3c(N)ncnc32)C1` [IBRUTINIB], the Activity is 4.26% in the assay on Ramos [1]; 2.71% in the assay on Ramos [3]; “Tde” with Raji [4]; 65.18% with Ramos [5]; 0.37% in the assay with Ramos [7]; 5.12% in the assay on Ramos [11]. The Activity is listed as 30.5% with Ramos [12] and 4.33% in the assay with Ramos [14]. Also, the IC50 turned out to be 2.31 µM with Ramos [2], 14.5 µM in the assay with Raji [8] and 3.57 µM in the assay with HL-60. Also, the viability at 5 µM in the assay on Ramos [6] came out at 91.8%.
